Assay results collected from several papers.
Each line is one published result; the experiments were not run side by side.

SMILES | target or system | assay | test system | conditions | quantity | value
Cc1c(Cc2ccccc2)c(=O)oc2c(C)c(OCC(=O)NN=Cc3ccco3)ccc12 | MDA-MB-231 | cell growth or viability, MTT |  | 500 µg/mL | viability | 1.17%
CC(C)C[C@@H]1NC(=O)[C@@H](N(C)C(=O)[C@H](CC2CCC2)NC(=O)[C@@H]2C[C@@H](F)CN2C(=O)C2(C(F)(F)F)CC(F)(F)C2)CCCCNC(=O)C2(CC2)NC(=O)[C@H](Cc2cc(Cl)ccc2Cl)N(C)C1=O | NCI-H526 | cell growth or viability, MTT |  | 5 days | GI50 | 240 nM
C[C@@H]1CC[C@@H]([C@](O)(CNCc2ccccc2)COCc2ccccc2)[C@H](OCc2ccccc2)C1 | MDA-MB-231 | cell growth or viability, MTT |  | 30 µM, 72 h | inhibition | 99.3%
C=CCO/N=c1\cc2n(-c3ccc(Cl)cc3)c3ccccc3nc-2cc1Nc1ccc(Cl)cc1 | Neisseria gonorrhoeae | microbial growth | ATCC49226 |  | MIC | 15 µM
CCc1c(C)c2ccc(OCC(=O)NN=Cc3ccc([N+](=O)[O-])cc3)cc2oc1=O | MDA-MB-231 | cell growth or viability, MTT |  | 1000 µg/mL | viability | 13%
CO/N=c1\cc2n(-c3ccc(Cl)cc3)c3ccccc3nc-2cc1Nc1ccc(Cl)cc1 | Neisseria gonorrhoeae | microbial growth | ATCC49226 |  | MIC | 0.94 µM
C=CC(=O)NC1CCN(c2ncc3ncnc(Nc4ccc(Oc5ccc6c(c5)ncn6C)c(C)c4)c3n2)CC1 | Panc 04.03 | cell growth or viability |  |  | EC50 | 5190 nM
O=C(CO/N=c1\cc2n(-c3ccc(Cl)cc3)c3ccccc3nc-2cc1Nc1ccc(Cl)cc1)NCc1ccc2c(c1)CCO2 | Neisseria gonorrhoeae | microbial growth | ATCC49226 |  | MIC | 15 µM
CCOc1ccc2c(C)c(CC)c(=O)oc2c1C | MDA-MB-231 | cell growth or viability, MTT |  | 250 µg/mL | viability | 32.3%
C=C(C)[C@@H]1CC[C@@H](C)C[C@H]1OCc1ccccc1 | MDA-MB-231 | cell growth or viability, MTT |  | 30 µM, 72 h | inhibition | 87%
Cc1c(Cc2ccccc2)c(=O)oc2c(C)c(OCC(=O)NN=Cc3ccc([N+](=O)[O-])cc3)ccc12 | MDA-MB-231 | cell growth or viability, MTT |  | 1000 µg/mL | viability | 11.2%
O=C1C(Br)=C(Br)C(=O)c2ccccc21 | Lodderomyces parapsilosis | microbial growth, broth dilution | ATCC22019 | 24 h | MIC | < 1.56 µg/mL
